According to ChEMBL document CHEMBL5653614, “Rescue of fragile X syndrome phenotypes in Fmr1 KO mice by the small-molecule PAK inhibitor FRAX486” (Proc Natl Acad Sci U S A, 2013):
Active and inactive are the calls of the source. No cut-off for these calls is given here.

Key:
Mus musculus [1] = experiment: (§1) Anti-seizure activity against 124dB loud auditory stimulus induced Fmr1 knockout FVB.129P2-Fmr1tm1Cgr/J mouse model of audiogenic seizure assessed as decrease in sound-induced wild running at 20 mg/kg,sc for 5 days followed by audiogenic seizure induction after 8 hrs post-treatment by audiogenic seizure assay (Rvb=100%); type: functional; set-up: scale not given: the % may be the effect or the level left; conditions: time 5 day
Method in brief: (§2)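 Adult male Fmr1 KO mice given 10 or 20 mg/kg s.c. daily for 5 d in 20% hydroxypropyl-β-cyclodextrin vehicle. AGS assay run 8 h after the final injection: 2 min acclimation in an acrylic chamber, then a 124 dB auditory stimulus. Incidence of wild running and seizure recorded; χ2 comparison with vehicle.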

Mus musculus [2] = experiment: Protective activity in Fmr1 knockout FVB.129P2-Fmr1tm1Cgr/J mouse model of Fragile X syndrome assessed as decrease in horizontal movements at 20 mg/kg, sc for 5 days and measured for 30 mins by open field assay; type: functional, organism-based; conditions: time 5.0 day
Method in brief: (§3)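 Adult male WT and Fmr1 KO mice dosed s.c. at 20 mg/kg or vehicle for 5 d; tested 4–5.5 h after dosing. Single mouse in a novel open field for 30 min, tracked by infrared sensors in 1-min bins; bar-graph values averaged over minutes 18–30. Mice beyond 2 SD in total distance, or immobile for 5 consecutive minutes, were excluded.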

Mus musculus [3] = experiment: Anti-seizure activity against 124dB loud auditory stimulus induced Fmr1 FVB.129P2-Pde6b+ Tyr c-ch/AntJ wild type mouse model of audiogenic seizure assessed as decrease in sound-induced death due to respiratory arrest at 20 mg/kg,sc for 8 hrs followed by audiogenic seizure induction by audiogenic seizure assay; type: functional, organism-based
Method in brief: (§4)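 Adult male mice (10–17 wk). Single s.c. dose (0, 10, 20 or 30 mg/kg) in 20% (wt/vol) hydroxypropyl-β-cyclodextrin vehicle; AGS induced 8 h later. Mouse acclimated 2 min in a clear acrylic two-chamber box, then exposed to a 124 dB sound. Scored as percentage of animals showing each sequential phase (wild running, seizure, death by respiratory arrest); χ2 test against vehicle.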

Mus musculus [4] = experiment: Protective activity in Fmr1 knockout FVB.129P2-Fmr1tm1Cgr/J mouse assessed as decrease in apical dendritic spine density in layer II/III pyramidal neurons segment 6 at 20 mg/kg, sc and measured after 8 hrs by Golgi-Cox technique analysis; type: functional, organism-based
Method in brief: (§5)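 Adult male WT and Fmr1 KO FVB mice given 20 mg/kg s.c. or vehicle; brains collected 8 h later and Golgi stained. Apical dendrites of layer II/III pyramidal neurons in temporal cortex, originating 50–100 µm from the soma, were divided into ten 10-µm segments and spines counted. 40–60 neurons from 4–6 mice per group; one-way ANOVA.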

[5] = Drug concentration in FVB.129P2 mouse brain at 20 mg/kg,sc and measured from 8 to 18 hrs by LC-MS/MS analysis; type: ADME, organism-based; conditions: in vivo, time 8-18 hrs
Method in brief: (§6)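 WT FVB.129P2 mice got one s.c. injection of 20 mg/kg (2 mg/mL in 20% hydroxypropyl-β-cyclodextrin). Blood and forebrain were collected at time points from 15 min to 24 h. Forebrain was weighed, snap-frozen and homogenized in 2 volumes of cold PBS. Drug quantified by LC-MS/MS. n = 2–3, mean ± SEM.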

[6] = Tmax in FVB.129P2 mouse plasma at 20 mg/kg,sc by LC-MS/MS analysis; type: ADME, organism-based
Method in brief: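 WT FVB.129P2 mice received a single s.c. injection of 20 mg/kg FRAX486 in 20% (wt/vol) hydroxypropyl-β-cyclodextrin. Blood was collected at time points from 15 min to 24 h, n = 2–3 per point. Plasma drug levels were quantified by LC-MS/MS and reported as mean ± SEM.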

Mus musculus [7] = experiment: Protective activity in Fmr1 knockout FVB.129P2-Fmr1tm1Cgr/J mouse assessed as decrease in apical dendritic spine density in layer II/III pyramidal neurons segment 7 at 20 mg/kg, sc and measured after 8 hrs by Golgi-Cox technique analysis; type: functional, organism-based; method in brief: as §5
[8] = target: Serine/threonine-protein kinase PAK 4 (Homo sapiens, UniProt O96013); experiment: Inhibition of PAK4 (unknown origin) by Z'-LYTE functional assay
Method in brief: (§7)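 Full-length PAK isoforms phosphorylating an optimized peptide substrate in a Z-LYTE biochemical kinase assay, 10-point inhibitor titration. Duplicates (n = 2, mean ± SEM) plotted semilog; IC50 from a variable-slope sigmoidal dose–response fit.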

Mus musculus [9] = experiment: Protective activity in FVB.129P2-Pde6b+ Tyr c-ch/AntJ wild type mouse assessed as decrease in horizontal movements at 20 mg/kg, sc for 5 days and measured for 30 mins by open field assay; type: functional, organism-based; conditions: time 5.0 day; method in brief: as §3
Mus musculus [10] = experiment: Protective activity in Fmr1 knockout FVB.129P2-Fmr1tm1Cgr/J mouse assessed as decrease in apical dendritic spine density in layer II/III pyramidal neurons segment 10 at 20 mg/kg, sc and measured after 8 hrs by Golgi-Cox technique analysis; type: functional, organism-based; method in brief: as §5
Mus musculus [11] = experiment: Anti-seizure activity against 124dB loud auditory stimulus induced Fmr1 knockout FVB.129P2-Fmr1tm1Cgr/J mouse model of audiogenic seizure assessed as decrease in sound-induced seizure at 10 mg/kg,sc for 8 hrs followed by audiogenic seizure induction by audiogenic seizure assay (Rvb=100%); type: functional; set-up: scale not given: the % may be the effect or the level left; method in brief: as §4
Mus musculus [12] = experiment: as §1, with “seizure” for “wild running”, “10” for “20”, “(Rvb=96%)” for “(Rvb=100%)”; type: functional; set-up: scale not given: the % may be the effect or the level left; conditions: time 5 day; method in brief: as §2
Mus musculus [13] = experiment: Protective activity in FVB.129P2-Pde6b+ Tyr c-ch/AntJ wild type mouse assessed as increase in testicular weight at 20 mg/kg, sc for 21 days; type: functional, organism-based; conditions: time 21.0 day
Mus musculus [14] = experiment: Protective activity in Fmr1 knockout FVB.129P2-Fmr1tm1Cgr/J mouse assessed as decrease in apical dendritic spine density in layer II/III pyramidal neurons segment 4 at 20 mg/kg, sc and measured after 8 hrs by Golgi-Cox technique analysis; type: functional, organism-based; method in brief: as §5
[15] = Drug uptake in FVB.129P2 mouse plasma at 20 mg/kg,sc for 5 days and measured after 24 hrs by LC-MS/MS analysis; type: ADME, organism-based; conditions: in vivo, 120 h, time 5 day
Method in brief: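 Mice dosed s.c. at 20 mg/kg once daily for up to 5 d; plasma and forebrain sampled 24 h after the last injection. Brain homogenized in 2 volumes of cold PBS; levels measured by LC-MS/MS. n = 3–4, mean ± SEM.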

Mus musculus [16] = experiment: Protective activity in Fmr1 knockout FVB.129P2-Fmr1tm1Cgr/J mouse assessed as decrease in apical dendritic spine density in layer II/III pyramidal neurons segment 5 at 20 mg/kg, sc and measured after 8 hrs by Golgi-Cox technique analysis; type: functional, organism-based; method in brief: as §5
Mus musculus [17] = experiment: Protective activity in Fmr1 knockout FVB.129P2-Fmr1tm1Cgr/J mouse model of Fragile X syndrome assessed as increase in testicular weight at 20 mg/kg, sc for 21 days; type: functional, organism-based; conditions: time 21.0 day
Mus musculus [18] = experiment: Anti-seizure activity against 124dB loud auditory stimulus induced Fmr1 knockout FVB.129P2-Fmr1tm1Cgr/J mouse model of audiogenic seizure assessed as decrease in sound-induced wild running at 30 mg/kg,sc for 8 hrs followed by audiogenic seizure induction by audiogenic seizure assay (Rvb=100%); type: functional; set-up: scale not given: the % may be the effect or the level left; method in brief: as §4
[19] = target: Serine/threonine-protein kinase PAK 3 (Homo sapiens, UniProt O75914); experiment: Inhibition of PAK3 (unknown origin) by Z'-LYTE functional assay; method in brief: as §7
[20] = Drug concentration in FVB.129P2 mouse brain at 20 mg/kg,sc and measured after 1 hrs by LC-MS/MS analysis; type: ADME, organism-based; conditions: read-out: Ct; method in brief: as §6

Sequence of Serine/threonine-protein kinase PAK 3 (O75914 whole entry): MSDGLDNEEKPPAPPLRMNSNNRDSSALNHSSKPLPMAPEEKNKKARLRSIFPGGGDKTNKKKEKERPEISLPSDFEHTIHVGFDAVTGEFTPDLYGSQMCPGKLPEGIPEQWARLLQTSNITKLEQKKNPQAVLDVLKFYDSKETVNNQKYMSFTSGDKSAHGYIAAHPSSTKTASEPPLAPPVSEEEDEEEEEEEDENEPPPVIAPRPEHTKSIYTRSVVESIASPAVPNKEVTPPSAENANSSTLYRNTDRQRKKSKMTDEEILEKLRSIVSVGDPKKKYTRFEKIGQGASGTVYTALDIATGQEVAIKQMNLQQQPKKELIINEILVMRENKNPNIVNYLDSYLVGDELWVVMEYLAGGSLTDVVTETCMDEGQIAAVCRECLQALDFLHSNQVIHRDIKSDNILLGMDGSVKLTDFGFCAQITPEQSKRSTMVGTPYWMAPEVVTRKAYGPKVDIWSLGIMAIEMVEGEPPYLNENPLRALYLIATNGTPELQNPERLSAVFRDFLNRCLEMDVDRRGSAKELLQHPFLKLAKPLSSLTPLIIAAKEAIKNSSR
Sequence of Serine/threonine-protein kinase PAK 4 (O96013 whole entry, canonical isoform): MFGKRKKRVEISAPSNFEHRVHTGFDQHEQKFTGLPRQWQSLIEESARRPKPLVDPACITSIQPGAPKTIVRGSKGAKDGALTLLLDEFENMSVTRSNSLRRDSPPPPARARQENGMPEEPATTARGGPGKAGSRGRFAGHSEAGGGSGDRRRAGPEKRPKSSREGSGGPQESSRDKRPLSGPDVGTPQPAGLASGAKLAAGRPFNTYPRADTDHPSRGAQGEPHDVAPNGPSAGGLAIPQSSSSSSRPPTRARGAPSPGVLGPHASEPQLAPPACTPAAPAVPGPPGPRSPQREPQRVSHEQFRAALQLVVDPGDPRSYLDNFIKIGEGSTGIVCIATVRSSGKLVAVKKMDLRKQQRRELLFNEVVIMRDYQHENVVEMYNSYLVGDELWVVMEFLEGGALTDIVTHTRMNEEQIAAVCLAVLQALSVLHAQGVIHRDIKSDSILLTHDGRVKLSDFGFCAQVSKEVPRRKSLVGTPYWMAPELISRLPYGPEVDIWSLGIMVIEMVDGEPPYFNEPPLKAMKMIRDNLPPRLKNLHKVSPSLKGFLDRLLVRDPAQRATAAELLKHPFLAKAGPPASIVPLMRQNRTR

Ct [5]: 951 ng/g
Tmax [6]: 15 min
IC50 [8]: 0.779 µM
Drug uptake [15]: Active
IC50 [19]: 0.0553 µM
concentration at 1 h [20]: 155 ng/g
SMILES: CCn1c(=O)c(-c2ccc(Cl)cc2Cl)cc2cnc(Nc3ccc(N4CCNCC4)c(F)c3)nc21
Activity (Mus musculus [1]): 54%
Activity (Mus musculus [2]): Active
Activity (Mus musculus [3]): inactive
Activity (Mus musculus [4]): inactive
Activity (Mus musculus [7]): inactive
Activity (Mus musculus [9]): Active
Activity (Mus musculus [10]): inactive
Activity (Mus musculus [11]): 80%
Activity (Mus musculus [12]): 50%
Activity (Mus musculus [13]): inactive
Activity (Mus musculus [14]): Active
Activity (Mus musculus [16]): inactive
Activity (Mus musculus [17]): inactive
Activity (Mus musculus [18]): 0%
